Bioassay records from PubChem BioAssay.
In the library only some 1.7% were active in any assay of this set; here they are far more common.
HNF4A DNA FP: change in binding of human HNF4 alpha to DNA; 0.3% of 360,000 active; activity change, % at 10 µM; HNF4a-FITC DNA binding, fluorescence polarization, 1 h; in the data active = activity change above about 30%, passing the limit was not always enough
Target sequence (P41235 whole entry, looked up): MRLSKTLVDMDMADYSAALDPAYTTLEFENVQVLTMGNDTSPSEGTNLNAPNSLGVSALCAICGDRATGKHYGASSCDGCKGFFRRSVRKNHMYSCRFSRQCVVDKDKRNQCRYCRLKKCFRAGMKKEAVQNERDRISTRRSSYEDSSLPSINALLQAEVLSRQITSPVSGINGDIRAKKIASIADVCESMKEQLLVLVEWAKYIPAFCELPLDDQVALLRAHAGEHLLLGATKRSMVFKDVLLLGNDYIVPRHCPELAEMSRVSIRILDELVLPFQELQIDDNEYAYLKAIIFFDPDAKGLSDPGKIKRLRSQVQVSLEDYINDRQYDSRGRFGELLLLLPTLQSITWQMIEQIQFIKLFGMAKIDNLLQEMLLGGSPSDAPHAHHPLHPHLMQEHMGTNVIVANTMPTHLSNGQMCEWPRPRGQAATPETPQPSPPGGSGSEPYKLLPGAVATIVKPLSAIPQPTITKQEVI
IDE cell inh: cellular human IDE inhibition. inhibition, % at 5.59 µM. AID 434962. 0.41% of 320,000 active. HEK cells, FAbetaB cleavage, fluorescence polarization. P14735;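 active = percent inhibition above the average of all tested compounds plus 3 SD, set per screening campaign, cut at about 16% in these data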;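 note: IDE supplied by intact live HEK cells; FP after avidin binding of uncleaved biotin substrate so inhibition keeps polarization high; 0% = DMSO wells and 100% = 60 µM reference IDE inhibitor Ii1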
TPT1 inhibitor: blocks Candida albicans tRNA 2'-phosphotransferase. recombinant caTPT1, FP RNA substrate dephosphorylation. inhibition, % at 5 µM. 0.81% of 300,000 active. AID 1962;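 active = inhibition above the mean of all tested compounds plus 3 SD, set per screening campaign, cut at about 24% in these data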;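 note: plate controls were DMSO alone for no effect and ferristatin control at 100 nM for full effect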
IDE cell activ: boosts human insulin-degrading enzyme activity in HEK cells | FAbeta-B cleavage, fluorescence polarization; 0% vehicle, 100% cell-free pure enzyme wells | activation, % at 5.96 µM | 0.073% of 340,000 active;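 active = activation above the mean of all tested compounds plus 3 SD, set per screening campaign, cut at about 17% in these data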
Rpn11 inh: blocks the human proteasome subunit Rpn11; O00487; human 26S proteasome, Ub4-pepOG fluorescence polarization; 20S core pre-blocked with epoxomicin; calls only at 20 µM; 0.59% of 360,000 active;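 active = inhibition at 20 µM, scaled to each plate's controls, above about 33%, limit read from the data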
CSN deneddyl inh: inhibitors of human CSN-mediated cullin deneddylation. 0.38% of 360,000 active. inhibition, % at 12.5 µM. Purified CSN, SCF-Nedd8-OG deneddylation, fluorescence polarization. AID 651999. Q92905;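 active = pattern-corrected inhibition above about 35%, with an unprinted fluorescence ratio check between 0.5 and 1.5, limit read from the data, passing the limit was not always enough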;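 note: 0% = enzyme with substrate and 100% = substrate without enzyme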
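Assay system: HEK293T-derived human Csn5 enzyme; quantity: 0.24 nM enzyme; medium: Tris/NaCl/DTT buffer, pH 7.5; also added: substrate SCFSkp2-Nedd8OG, 10 nM; doses: 12.5 µM compound; schedule: 90 min reaction at room temperature; signal: FP; read-out: % inhibition of substrate cleavage by Csn5; benchmarks: substrate-only high control, full reaction low control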
Rpn11 inh conf: Rpn11 inhibition confirmation, single concentration | shares compounds with Rpn11 inh | purified human 26S proteasome, Ub4-pepOG fluorescence polarization; proteasome pretreated with epoxomicin | inhibition, % at 20 µM | 29% of 1,900 active
MMP-2 counter-1: counter-screen for RPN11 inhibitors: inhibition of human MMP-2. recombinant MMP-2, FRET peptide cleavage fluorescence. shares compounds with Rpn11 inh. inhibition, % at 20 µM. AID 602330. 4% of 1,900 active;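 note: human MMP-2 activated beforehand with APMA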
Thrombin inh: thrombin (bovine) inhibition counter-screen; inhibition, % at 20 µM; 13% of 1,900 active; AID 602333; bovine thrombin cleavage of Ub4-pepOG, fluorescence polarization; shares compounds with Rpn11 inh;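 active = mean inhibition at least 40% at 20 µM, or signal 3 deviations below plate average, so some actives read negative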;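 note: plate controls were thrombin with DMSO for no effect and buffer wells lacking thrombin for full effect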
CSN5 deneddyl: validation of inhibitors of human CSN-mediated cullin deneddylation | shares compounds with CSN deneddyl inh | Csn5 deneddylation of SCF-Nedd8OG, fluorescence polarization, 90 min | inhibition, % at 16.6 µM | 62% of 540 active | AID 720654; in the data active = inhibition above about 50%;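 note: 0% = DMSO with enzyme and 100% = no enzyme wells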
MMP-2 counter-2: MMP-2 (human) inhibition, counter-screen for CSN hits | shares compounds with CSN deneddyl inh | recombinant MMP-2, FRET substrate fluorescence, 60 min | inhibition, % at 16.6 µM | 33% of 540 active | AID 720655;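 active = corrected plate-normalized z-score of 5 or more, or -5 or less, or inhibition of 15% or more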;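 note: plate controls were DMSO wells with enzyme for no effect and buffer wells lacking MMP-2 for full effect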
Thrombin cntr: thrombin (bovine) inhibition, counter-screen for CSN hits. 49% of 540 active. AID 720656. shares compounds with CSN deneddyl inh. inhibition, % at 16.6 µM. bovine thrombin cleavage of Ub4-pepOG, fluorescence polarization;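 active = inhibition at or above a set limit, with a fluorescence interference ratio between 0.5 and a set maximum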
* hit, by the source's call; i = inactive; . = no result shown; + = active, no number. Cut-off read from the data, not from the text of the source, unless noted: active = inhibition above about 40%; inactive = the rest.

SMILES	HNF4A DNA FP	IDE cell inh	TPT1 inhibitor	IDE cell activ	Rpn11 inh	CSN deneddyl inh	Rpn11 inh conf	MMP-2 counter-1	Thrombin inh	others
CC(C)OC(=O)c1c(N)n(CC2CCCO2)c2nc3ccccc3nc12 (configuration not stated)	3.8	0.1	-1.0	1.0	i	-2.8	.	.	.
Cc1nc2ccccc2c(=O)n1-c1ccc(Cl)c(Cl)c1	-0.7	-6.2	0.2	3.4	i	1.8	.	.	.
CCOP(=O)(OCC)/C(C#N)=C/c1ccoc1	10.0	.	.	1.4	+	6.8	0.2	-60.1	-9.4
CSCCC(c1nnnn1-c1ccc2c(c1)OCCO2)N1CCC2(CC1)C(=O)NCN2c1ccccc1 (configuration not stated)	2.8	.	.	.	i	0.2	.	.	.
COc1ccc(N2C(=O)NC(=O)/C(=C\c3cn(CC(=O)N4CCOCC4)c4ccccc34)C2=O)c(OC)c1	2.0	-0.2	11.9	-3.0	i	1.1	.	.	.
CCCOP(=O)(OCCC)C(NC(=O)c1cc(OC)c(OC)c(OC)c1)c1ccccc1 (configuration not stated)	128.8*	9.4	-2.5	4.3	+	-6.6	2.1	-26.4	-1.6
CCOCCCn1c(N)c(C(=O)Nc2sc3c(c2C(=O)OC)CCCC3)c2nc3ccccc3nc21	14.1	4.8	3.6	-8.6	i	52.0*	.	.	.	CSN5 deneddyl=92.7*;MMP-2 counter-2=0.2;Thrombin cntr=1.3
CCOC(=O)c1cncn1[C@@H](C)c1ccccc1	.	6.0	2.2	5.3	i	2.3	.	.	.
Cc1cc(C=C2C(=O)N(C)C(=S)N(C)C2=O)c(C)n1-c1ccncc1	-6.4	-0.7	18.7	.	+	9.9	7.3	-10.0	11.1
Cc1cccc(CN2CCN(CC(=O)N3CCC4(CC3)OCCO4)C2=O)c1	4.6	3.8	-7.6	6.7	+	-0.7	-17.9	-3.1	-13.6
COc1ccc(-n2c(-c3ccccc3[N+](=O)[O-])nc3ccccc3c2=O)cc1	4.3	.	.	0.5	i	0.3	.	.	.
CCOC(=O)c1c(-n2c(C)cc(C=C3C(=O)NC(=S)NC3=O)c2C)sc2c1CCCC2	-5.8	5.1	20.0	-18.3	+	49.0*	34.7	23.1	17.1	CSN5 deneddyl=82.8*;MMP-2 counter-2=31.3*;Thrombin cntr=12.2
CC(C)OCCCNC(=O)c1c(N)n(CC2CCCO2)c2nc3ccccc3nc12 (configuration not stated)	5.5	-5.0	2.8	-2.1	+	35.6*	7.0	-12.6	4.5
Cc1ccccc1NC(=NCCCN1CC1)Nc1ccccc1C	174.0	.	.	5.2	+	117.2*	98.9*	-127.7	52.5*	CSN5 deneddyl=-59.3;MMP-2 counter-2=25.7*;Thrombin cntr=29.2*
COC(=O)Cn1cc(C=C2C(=O)NC(=O)NC2=O)c2ccccc21	2.1	3.0	10.7	1.4	i	2.7	.	.	.
Cc1ccc(Cn2cc(C=O)c(-c3ccc(C)cc3)n2)cc1	2.0	-5.0	0.2	0.8	+	-4.8	3.3	3.1	-16.1
O=C1NC(=S)N(c2ccccc2)C(=O)/C1=C/c1ccco1	-43.4	13.7	12.3	2.2	+	53.3*	90.3*	60.9*	24.1	MMP-2 counter-2=45.7*;Thrombin cntr=38.6
CNC(=O)OCCc1n(C)cc[n+]1C	-0.3	6.7	0.7	2.3	i	2.6	.	.	.
CC12CCC3C(CC=C4CC(O)CCC43C)C1CC(=CN1CCOCC1)C2=O (configuration not stated)	1.7	.	.	3.4	i	0.8	.	.	.
C1=NCCc2c1[nH]c1ccccc21	1.6	-1.5	0.7	1.3	i	-1.6	.	.	.
